Measured values pooled from the literature.
Each line is one published result; the experiments were not run side by side.
Method: competition with immobilised ligand
RPS6KA6 C-terminal kinase domain: Ribosomal protein S6 kinase alpha-6, C-terminal kinase domain (RPS6KA6, Homo sapiens, UniProt Q9UK32)
RPS6KA6 N-terminal kinase domain: Ribosomal protein S6 kinase alpha-6, N-terminal kinase domain (RPS6KA6, Homo sapiens, UniProt Q9UK32)

O=C(NCC1CCOCC1)c1n[nH]cc1NC(=O)c1c(F)cccc1F
remaining binding (RPS6KA6 C-terminal kinase domain; binding; 1 µM): 99%

NS(=O)(=O)c1cc(NC(=O)C2(c3ccccc3Cl)CC2)ccc1Oc1cccc(Cl)c1
remaining binding (RPS6KA6 C-terminal kinase domain; cell-free assay; 1 µM): 96%

FC(F)(F)Oc1cccc(-c2cnc3ccc(-c4ccncc4)nn23)c1
remaining binding (RPS6KA6 N-terminal kinase domain; binding; 5 µM): 64%

CN(C)c1ncc(F)c(-c2cnn3ncccc23)n1
remaining binding (RPS6KA6 C-terminal kinase domain; binding; 1 µM): 98%

O=C1NC(c2ccccn2)Sc2ccccc21 (centres unmarked)
remaining binding (RPS6KA6 N-terminal kinase domain; cell-free assay; 1 µM): 96%

O=C(c1ccc(Nc2ncc(Cl)c(-c3ccc(Cl)s3)n2)cc1)N1CCC(N2CCCC2)CC1
remaining binding (RPS6KA6 N-terminal kinase domain; binding; 1 µM): 41%

COc1cnc(Nc2cccc(S(N)(=O)=O)c2)nc1N1CCN(c2ccccc2)C(=O)C1
remaining binding (RPS6KA6 N-terminal kinase domain; binding; 1 µM): 79%

Nc1ncc2c(n1)-c1c([nH]c3ccc(C#CC4CC4)cc13)CCCC2
remaining binding (RPS6KA6 C-terminal kinase domain; binding; 1 µM): 91%

COc1ncc2cc3ccccc3nc2c1C#N
remaining binding (RPS6KA6 N-terminal kinase domain; cell-free assay; 5 µM): 100%

CN(C)C(=O)Cn1cc(-c2nc(C3(c4ccc(-c5cnc(N)nc5)cc4)CC3)no2)cn1
remaining binding (RPS6KA6 N-terminal kinase domain; cell-free assay; 1 µM): 83%

CNC(=O)[C@@H]1CC[C@@H](n2c(-c3ccc4cnccc4c3)nc3ccc(C(=O)NCc4cccc(C(N)=O)c4)cc32)C1
remaining binding (RPS6KA6 N-terminal kinase domain; binding; 1 µM): 100%

O=C(c1ccc(Nc2ncc(Cl)c(-c3cc4ccccc4s3)n2)cc1)N1CCC(N2CCCC2)CC1
remaining binding (RPS6KA6 N-terminal kinase domain; binding; 1 µM): 46%

Cc1cnn2ncc(-c3ccnc(N(C)C)n3)c2c1
remaining binding (RPS6KA6 N-terminal kinase domain; binding; 1 µM): 82%

O=C(O)c1cc(-c2ccc(C3CCNCC3)cc2)c2ccc(-c3ccc(C(F)(F)F)cc3)cc2c1
remaining binding (RPS6KA6 N-terminal kinase domain; cell-free assay; 1 µM): 100%

O=C(Nc1c[nH]nc1C(=O)NC1CCNCC1)c1cc(F)cc(F)c1
remaining binding (RPS6KA6 N-terminal kinase domain; binding; 1 µM): 94%

N[C@@H]1CCN(c2nccc(-c3cnn4ncccc34)n2)C1
remaining binding (RPS6KA6 N-terminal kinase domain; binding; 1 µM): 100%

COc1cc(-c2cn(C3CCc4ccccc4N(CC(F)(F)F)C3=O)nn2)ccc1-n1ccc(C)n1 (centres unmarked)
remaining binding (RPS6KA6 N-terminal kinase domain; cell-free assay; 1 µM): 81%

COc1cnc(Nc2cccc(S(N)(=O)=O)c2)nc1N1CCN(c2ccccc2)CC1
remaining binding (RPS6KA6 C-terminal kinase domain; binding; 1 µM): 69%

O=C(NCCCN1CCOCC1)c1ccc(Nc2ncc(Cl)c(-c3ccc(Cl)s3)n2)cc1
remaining binding (RPS6KA6 C-terminal kinase domain; binding; 1 µM): 85%

c1cncc(-c2cccc(Nc3nccc(NC4CCCCC4)n3)c2)c1
remaining binding (RPS6KA6 C-terminal kinase domain; binding; 10 µM): 87%

CN(c1nccc(-c2cnn3ncccc23)n1)C1CC1
remaining binding (RPS6KA6 N-terminal kinase domain; binding; 1 µM): 83%

CCN1CCN(Cc2ccc(C(=O)Nc3ccc(C)c(Oc4ccc5c(c4)CC(=O)N5)c3)cc2C(F)(F)F)CC1
remaining binding (RPS6KA6 N-terminal kinase domain; binding; 1 µM): 100%

O=C(NCCCN1CCOCC1)c1ccc(Nc2nccc(-c3cc4ccccc4s3)n2)cc1
remaining binding (RPS6KA6 N-terminal kinase domain; binding; 1 µM): 67%

COc1cc(C(=O)N2CCC(N3CCN(C)CC3)CC2)ccc1Nc1ncc2c(n1)N(C)c1ccccc1C(=O)N2C
remaining binding (RPS6KA6 C-terminal kinase domain; binding; 10 µM): 2.2%

CN(C)c1nccc(-c2cnn3ncccc23)n1
remaining binding (RPS6KA6 C-terminal kinase domain; binding; 1 µM): 100%

O=C(NS(=O)(=O)c1ccc(NCC2CCOCC2)c([N+](=O)[O-])c1)c1ccc(N2CCN(Cc3ccc(C(F)(F)F)cc3-c3ccc(Cl)cc3)CC2)cc1Oc1cnc2[nH]ccc2c1
remaining binding (RPS6KA6 C-terminal kinase domain; cell-free assay; 1 µM): 100%

CN(C)c1nccc(-c2cnc3ncccn23)n1
remaining binding (RPS6KA6 N-terminal kinase domain; binding; 1 µM): 69%

CCS(=O)(=O)c1cc2cc(C[C@@](O)(CC(C)(C)c3ccc(F)cc3C(N)=O)C(F)(F)F)[nH]c2cn1
remaining binding (RPS6KA6 N-terminal kinase domain; cell-free assay; 1 µM): 100%

Cc1cnc(Nc2ccc(C(=O)N3CCC(N4CCCC4)CC3)cc2)nc1-c1cc2ccccc2s1
remaining binding (RPS6KA6 C-terminal kinase domain; binding; 1 µM): 72%

CC1CCCN1c1nccc(-c2cnn3ncccc23)n1 (centres unmarked)
remaining binding (RPS6KA6 C-terminal kinase domain; binding; 1 µM): 100%

O=C(c1ccc(Nc2nccc(-c3cc4ccccc4s3)n2)cc1)N1CCC(N2CCCC2)CC1
remaining binding (RPS6KA6 C-terminal kinase domain; binding; 1 µM): 63%

Cc1c(C(=O)O)cc(-c2ccc(C3CCNCC3)cc2)c2ccc(-c3ccc(C(F)(F)F)cc3)cc12
remaining binding (RPS6KA6 C-terminal kinase domain; binding; 1 µM): 100%
